# Data from ChEMBL document CHEMBL1135408, “Design and synthesis of novel 5-substituted acyclic pyrimidine nucleosides as potent and selective inhibitors of hepatitis B virus” (J Med Chem, 2002).
# Assays:
# [1] = test system: Anas sp.; test: Concentration required to reduce the viral DNA in infected cells to 50% of untreated infected controls of Hepatitis B virus in primary duck hepatocyte (DHBV) cultures; format: functional
# Summary of the method: (§1)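 Primary hepatocytes from 9–14 day old ducklings persistently infected with DHBV, in L-15 with 5% FBS plus antibiotics. Compound was serially diluted and added in triplicate from day 2, with medium changed every second day to day 12; cells were harvested day 14. Viral DNA was measured by 32P-probe dot-blot and phosphorimaging, and EC50 was taken as 50% reduction versus untreated infected cells.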
# [2] = test system: HFF; test: Concentration required to reduce the proliferation of HFF (human foreskin fibroblasts) cells to 50% of untreated controls; format: functional, cell-based
# [3] = test system: Vero; test: Cytotoxic concentration required to reduce the viability of Vero cells as determined by MTT assay; format: functional; conditions: Chlorocebus sabaeus
# Summary of the method: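 Vero cells were seeded at 2.5 × 10^4 per well and attached for 6–8 h. They were then exposed for 3 days at 37 °C to 200–1.5 µg/mL, with a DMSO control. MTT was added for 4 h, solubilized overnight, and absorbance read at 560–650 nm. CC50 is 50% viability of untreated control.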
# [4] = Concentration required to reduce the proliferation of PHA stimulated human peripheral blood T lymphocytes to 50% of untreated PHA stimulated control; format: functional
# Summary of the method: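 Nylon-wool-enriched T cells from normal donor buffy coats, 2 × 10^5 per well in serum-free AIM V, were stimulated with PHA at 1 µg/mL final. Compounds from DMSO stock were tested in triplicate from 50 µg/mL in serial dilutions. After 3–4 days at 37 °C, cells were pulsed with [3H]thymidine 1 µCi/well for 18 h and counted by scintillation. Counts were compared with DMSO-matched PHA controls.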
# [5] = test system: Daudi; test: Concentration required to reduce the proliferation of Daudi cells to 50% of untreated controls; format: functional, cell-based; conditions: Homo sapiens
# Summary of the method: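 Daudi cells were grown in suspension, so no trypsin detachment was used. CC50 is the concentration reducing proliferation to 50% of untreated controls.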
# [6] = test system: Anas sp.; test: In vitro antiviral activity against Hepatitis B virus in primary duck hepatocyte (DHBV) cultures and expressed as percent inhibition of viral DNA at 10 ug/mL; format: functional
# Summary of the method: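 DHBV-infected primary duck hepatocytes in L-15 with 5% FBS were treated at 10 µg/mL final in triplicate from day 2 to day 12, with medium changed every second day, and harvested day 14. DNA was extracted and dot-blot hybridized with a 32P DHBV probe, then quantified by phosphorimaging. % inhibition = (untreated − treated)×100/untreated, averaged over triplicates.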
# [7] = test system: HFF; test: Cytotoxic concentration required to reduce the uptake of neutral red stain by uninfected cell monolayers to 50% of untreated uninfected human foreskin fibroblasts (HFF); format: functional
# Summary of the method: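 Neutral red uptake was measured in uninfected human foreskin fibroblast monolayers after 7 days of exposure. CC50 is 50% of untreated uninfected cells; ">" means 50% was not reached at the highest concentration tested.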
# [8] = test system: Anas sp.; test: Concentration required to reduce the viral DNA in infected cells to 50% of untreated infected controls of Hepatitis B virus in primary duck hepatocyte (DHBV) cultures.; format: functional, organism-based; summary of the method: as §1
SMILES,EC50 [1] [µg/mL],IC50 [2] [µg/mL],CC50 [3] [µg/mL],IC50 [4] [µg/mL],IC50 [5] [µg/mL],inhibition at 10 µg/mL [6] [%],CC50 [7] [µg/mL],EC50 [8] [µg/mL]
CC(N=[N+]=[N-])c1cn(COCCO)c(=O)[nH]c1=O (stereo not given),> 10,,,,,,,
CC(N=[N+]=[N-])c1cn(CCC(CO)CO)c(=O)[nH]c1=O (stereo not given),0.1,,,,,,,
C=C(N=[N+]=[N-])c1cn(COCCO)c(=O)[nH]c1=O,0.01,> 100,> 100,> 50,> 50,84,> 100,
C=C(N=[N+]=[N-])c1cn(CCC(CO)CO)c(=O)[nH]c1=O,0.01,> 100,> 200,> 50,> 50,93,> 100,
C=C(N=[N+]=[N-])c1cn(COC(CO)CO)c(=O)[nH]c1=O,0.01,100,> 200,> 50,> 50,86,> 100,
CC(N=[N+]=[N-])c1cn(COC(CO)CO)c(=O)[nH]c1=O (stereo not given),1,,,,,,,
Nc1nc2c(ncn2COC(CO)CO)c(=O)[nH]1 [GANCICLOVIR],1.5,,,,,,,
Nc1ccn([C@@H]2CS[C@H](CO)O2)c(=O)n1 [LAMIVUDINE],0.01,,> 100,> 50,,96,,
Nc1nc(O)c2ncn(CCC(CO)CO)c2n1 [PENCICLOVIR],,,,,,,,0.3
